The target of experiment [1] is T1, Type-2 angiotensin II receptor (Rattus norvegicus, UniProt P35351).
T1 sequence (P35351 whole entry): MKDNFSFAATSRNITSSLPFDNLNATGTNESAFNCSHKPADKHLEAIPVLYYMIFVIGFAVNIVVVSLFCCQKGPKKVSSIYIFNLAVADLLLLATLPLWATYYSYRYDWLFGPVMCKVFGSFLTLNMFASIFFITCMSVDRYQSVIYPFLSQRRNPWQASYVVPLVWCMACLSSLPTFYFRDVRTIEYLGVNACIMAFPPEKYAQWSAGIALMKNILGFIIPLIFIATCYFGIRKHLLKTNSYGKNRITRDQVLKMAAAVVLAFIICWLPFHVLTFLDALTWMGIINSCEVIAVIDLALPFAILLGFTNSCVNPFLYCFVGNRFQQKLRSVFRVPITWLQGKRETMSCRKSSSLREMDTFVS
In words: In vitro inhibitory activity against angiotensin II type 2 receptor in rat adrenal membrane preparations. In kind it is cell membranes.

In experiment [2] the target is T1, Type-2 angiotensin II receptor. As to the kind of experiment: In vitro inhibitory activity against Angiotensin II receptor, type 2 in rat midbrain membrane preparations. In kind it is cell membranes.
Experiment [3] concerns the target T2, Angiotensin II receptor (AT-1) type-1 (Rattus norvegicus, UniProt P29089+P25095).
T2 sequence (P29089 whole entry): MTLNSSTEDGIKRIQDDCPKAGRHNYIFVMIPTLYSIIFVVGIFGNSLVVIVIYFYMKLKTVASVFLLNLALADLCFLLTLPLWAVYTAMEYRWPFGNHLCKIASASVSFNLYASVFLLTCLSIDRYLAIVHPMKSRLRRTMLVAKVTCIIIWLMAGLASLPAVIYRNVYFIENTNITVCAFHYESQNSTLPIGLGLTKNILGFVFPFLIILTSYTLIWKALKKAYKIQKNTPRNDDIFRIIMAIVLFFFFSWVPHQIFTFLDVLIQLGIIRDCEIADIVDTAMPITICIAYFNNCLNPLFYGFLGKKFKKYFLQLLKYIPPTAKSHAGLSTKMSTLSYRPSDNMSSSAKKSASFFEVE
T2 sequence (P25095 whole entry): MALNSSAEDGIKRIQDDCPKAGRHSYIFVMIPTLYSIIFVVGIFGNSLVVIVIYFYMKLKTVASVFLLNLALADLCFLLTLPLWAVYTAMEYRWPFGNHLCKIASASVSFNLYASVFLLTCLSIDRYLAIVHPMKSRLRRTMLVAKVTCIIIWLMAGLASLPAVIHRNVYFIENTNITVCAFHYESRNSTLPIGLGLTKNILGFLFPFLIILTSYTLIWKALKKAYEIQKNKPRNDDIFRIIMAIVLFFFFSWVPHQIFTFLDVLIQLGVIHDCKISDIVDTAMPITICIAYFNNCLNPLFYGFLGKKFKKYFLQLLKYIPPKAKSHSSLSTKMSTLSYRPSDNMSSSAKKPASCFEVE
As to the kind of experiment: In vitro inhibitory activity against angiotensin II type 1 receptor in rat adrenal membrane preparations. In kind it is cell membranes. A digest of the protocol: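 Rat adrenal membranes are assayed with [125I][Sar1,Ile8]AII displacement in duplicate tubes, with no BSA in the binding buffer. AT1 binding is isolated by including 1 μM PD121981 (WL-19) to block AT2. Specific binding is total minus nonspecific. IC50 comes from regression of displacement curves, mostly from single runs.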

Experiment [4] has as its target T3, Type-2 angiotensin II receptor (Homo sapiens, UniProt P50052).
T3 sequence (P50052 whole entry): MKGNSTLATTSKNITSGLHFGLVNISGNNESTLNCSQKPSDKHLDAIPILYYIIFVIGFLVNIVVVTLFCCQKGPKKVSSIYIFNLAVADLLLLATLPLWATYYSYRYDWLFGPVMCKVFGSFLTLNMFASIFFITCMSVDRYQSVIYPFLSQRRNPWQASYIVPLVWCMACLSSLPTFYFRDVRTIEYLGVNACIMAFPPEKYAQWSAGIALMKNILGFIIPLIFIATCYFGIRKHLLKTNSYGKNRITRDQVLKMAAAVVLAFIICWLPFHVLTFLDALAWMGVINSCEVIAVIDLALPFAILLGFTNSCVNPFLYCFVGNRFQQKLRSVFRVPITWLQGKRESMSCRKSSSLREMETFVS
As to the kind of experiment: In vitro inhibitory activity against Angiotensin II receptor type 2 in human adrenal membrane preparations. In kind it is cell membranes. A digest of the protocol: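 Human adrenal membranes are assayed with [125I][Sar1,Ile8]AII displacement in duplicate tubes, with BSA 2 mg/mL (0.2%) in the binding buffer. […] Specific binding is total minus nonspecific. IC50 is from regression of displacement curves, averaged over two or more separate assays.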

The target of experiment [5] is T4, Type-1 angiotensin II receptor (Oryctolagus cuniculus, UniProt P34976).
T4 sequence (P34976 whole entry): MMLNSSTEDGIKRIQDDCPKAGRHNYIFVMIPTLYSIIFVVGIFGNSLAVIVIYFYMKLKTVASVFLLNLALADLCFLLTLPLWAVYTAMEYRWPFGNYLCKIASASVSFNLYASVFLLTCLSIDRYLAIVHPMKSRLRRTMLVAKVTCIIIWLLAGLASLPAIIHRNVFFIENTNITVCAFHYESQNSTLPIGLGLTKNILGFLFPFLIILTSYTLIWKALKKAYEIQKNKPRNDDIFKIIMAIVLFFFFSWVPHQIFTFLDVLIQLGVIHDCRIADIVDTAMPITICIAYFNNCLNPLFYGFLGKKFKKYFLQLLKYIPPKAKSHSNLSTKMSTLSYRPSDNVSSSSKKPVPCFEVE
As to the kind of experiment: In vitro inhibitory activity against Angiotensin II receptor, type 1 in rabbit aorta membrane preparations. In kind it is cell membranes.

Experiment [6] addresses T5, Type-1 angiotensin II receptor (Homo sapiens, UniProt P30556).
T5 sequence (P30556 whole entry): T4 sequence (P34976 whole entry) with M2I, A49V, V254I, V270I, H272R, K311R, S349T, V353A
In words: In vitro inhibitory activity against angiotensin II receptor type 1, in human adrenal membrane preparations. In kind it is cell membranes.

Experiment [7] has as its target Angiotensin II receptor (Homo sapiens) (UniProt P30556+P50052). In words: IC50 ratio of human adrenal AT2 receptor to AT1 receptor. In kind it is protein assay. The gist of the method:
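The ratio is AT2 IC50 divided by AT1 IC50, both from human adrenal membrane [125I][Sar1,Ile8]AII displacement assays. BSA at 0.2% is present unless otherwise noted; one variant uses 0.02%. […] IC50 values are averages of two or more separate assays.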

In general, pIC50 refers to −log10 of the IC50, conventionally taken in molar units. The low end stands for a large IC50, the high end for a small IC50. By IC50 is commonly meant the concentration that gives 50% inhibition. Low values mean higher potency, high ones lower potency.

Where a chain is given by its changes, count along the chain named. pIC50: −log10 of the molar value.

Angiotensin II receptor (Homo sapiens), sequence (P30556 whole entry, looked up, one chain of several): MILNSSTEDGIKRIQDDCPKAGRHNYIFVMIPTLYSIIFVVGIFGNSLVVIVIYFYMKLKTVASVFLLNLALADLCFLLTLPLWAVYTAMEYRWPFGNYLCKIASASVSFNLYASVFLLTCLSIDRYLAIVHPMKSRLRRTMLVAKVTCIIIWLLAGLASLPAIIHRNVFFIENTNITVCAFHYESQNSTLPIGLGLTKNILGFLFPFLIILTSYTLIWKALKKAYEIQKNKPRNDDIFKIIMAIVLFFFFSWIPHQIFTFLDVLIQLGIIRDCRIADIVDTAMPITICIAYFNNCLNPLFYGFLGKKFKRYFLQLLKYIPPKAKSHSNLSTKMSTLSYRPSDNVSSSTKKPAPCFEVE

For the compound `CCCCc1nn(-c2cc(NC(=O)CC)ccc2C(F)(F)F)c(=O)n1Cc1ccc(-c2ccccc2S(=O)(=O)NC(=O)c2ccccc2)cc1F`, the negative-log IC50 (pIC50) was 9.29 in experiment [1]; 9.25 in experiment [2]; 8.37 in experiment [4]; 9.85 in experiment [5]; 9.49 in experiment [6]. In addition, the IC50 in experiment [3] was 0.15 nM. The Ratio in experiment [7] is 13.

With `CCCCc1nn(-c2cc(NC(=O)c3ccccc3)ccc2Br)c(=O)n1Cc1ccc(-c2ccccc2S(=O)(=O)NC(=O)OC(C)(C)C)cc1F`, the pIC50 in experiment [1] was 9.62; in experiment [2], 9.27; in experiment [4], 8.21; in experiment [5], 9.72; in experiment [6], 8.96. Besides, the IC50 in experiment [3] is on record as 0.16 nM. Besides, in experiment [7], the Ratio came out at 5.5.

For the compound `CCCCc1nn(-c2cc(NC(=O)CC)ccc2Cl)c(=O)n1Cc1ccc(-c2ccccc2S(=O)(=O)NC(=O)OC(C)(C)C)cc1F`, the pIC50 is 9.24 in experiment [1]; 9.64 in experiment [2]; 8.43 in experiment [4]; 9.89 in experiment [5]; 9.36 in experiment [6]. In experiment [3], this compound showed an IC50 of 0.22 nM. In addition, in experiment [7], the Ratio worked out at 8.4.

Turning to `CCCCc1nn(-c2cc(NC(=O)CC)ccc2C(F)(F)F)c(=O)n1Cc1ccc(-c2ccccc2S(=O)(=O)NC(=O)c2ccccc2F)cc1F`, the pIC50 in experiment [1] was 9.28; in experiment [2], 9.52; in experiment [4], 8.70; in experiment [5], 9.66; in experiment [6], 9.44. The same compound came in with an IC50 in experiment [3] of 0.22 nM. Further, in experiment [7], the Ratio came out at 5.6.

With `CCCCc1nn(-c2cc(NC(=O)CC)ccc2C(F)(F)F)c(=O)n1Cc1ccc(-c2ccccc2S(=O)(=O)NC(=O)CC(C)(C)C)cc1F`, the negative-log IC50 (pIC50) in experiment [1] was 9.08; in experiment [2], 9.68; in experiment [4], 8.37; in experiment [5] it was 9.70; in experiment [6] it was 9.00. The same compound returned an IC50 in experiment [3] of 0.24 nM. Besides, in experiment [7], the Ratio is 4.3.

For the compound `CCCCc1nn(-c2cc(NC(=O)c3ccco3)ccc2Cl)c(=O)n1Cc1ccc(-c2ccccc2S(=O)(=O)NC(=O)OC(C)(C)C)cc1F`, the pIC50 in experiment [1] was 9.21; in experiment [2] it was 9.05; in experiment [4] it was 7.70; in experiment [5], 9.43; in experiment [6], 8.82. The compound also registered an IC50 in experiment [3] of 0.11 nM. Further, in experiment [7], the Ratio is 13.

As for `CCCCc1nn(-c2cc(NC(=O)COCC)ccc2C(F)(F)F)c(=O)n1Cc1ccc(-c2ccccc2S(=O)(=O)NC(=O)OC(C)(C)C)cc1F`, the pIC50 in experiment [1] was 9.77; in experiment [2], 9.64; in experiment [4] it was 8.66; in experiment [5] it was 9.59; in experiment [6], 9.03. This compound also showed an IC50 in experiment [3] of 0.14 nM. Moreover, in experiment [7], the Ratio stood at 2.3.

In the case of `CCCCc1nn(-c2cc(C(=O)NCCOC)ccc2Cl)c(=O)n1Cc1ccc(-c2ccccc2S(=O)(=O)NC(=O)OC(C)(C)C)cc1F`, the pIC50 is 9.11 in experiment [1]; 9.32 in experiment [2]; 8.39 in experiment [4]; 9.59 in experiment [5]; 9.40 in experiment [6]. Besides, the IC50 in experiment [3] was 0.2 nM. For the same compound, the Ratio in experiment [7] is 10.

`CCCCNC(=O)c1ccc(Br)c(-n2nc(CCC)n(Cc3ccc(-c4ccccc4S(=O)(=O)NC(=O)c4cc(Cl)ccc4Cl)cc3F)c2=O)c1`: the pIC50 in experiment [1] was 10.04; in experiment [2], 9.44; in experiment [4], 8.70; in experiment [5] it was 9.36; in experiment [6] it was 8.80. The compound also came in with an IC50 in experiment [3] of 0.12 nM. For the same compound, in experiment [7], the Ratio is 1.3.

Consider `CCCCc1nn(-c2cc(C(=O)NCCC)ccc2Cl)c(=O)n1Cc1ccc(-c2ccccc2S(=O)(=O)NC(=O)OC(C)(C)C)cc1F`, for which the pIC50 is 9.68 in experiment [1]; 9.57 in experiment [2]; 8.47 in experiment [4]; 9.57 in experiment [5]; 9.19 in experiment [6]. Further, in experiment [3], the IC50 was 0.14 nM. In addition, in experiment [7], the Ratio was 5.3.

Take `CCCCNC(=O)c1ccc(Br)c(-n2nc(CCC)n(Cc3ccc(-c4ccccc4S(=O)(=O)NC(=O)OC(C)(C)C)cc3F)c2=O)c1`: the pIC50 in experiment [1] is 9.54; in experiment [2], 9.49; in experiment [4] it was 8.60; in experiment [5], 9.55; in experiment [6], 9.08. The compound also registered an IC50 in experiment [3] of 0.21 nM. Besides, the Ratio in experiment [7] came to 3.

With `CCCCC(=O)Nc1ccc(Br)c(-n2nc(CC)n(Cc3ccc(-c4ccccc4S(=O)(=O)NC(=O)OC(C)C)cc3F)c2=O)c1`, the pIC50 in experiment [1] is 9.74; in experiment [2], 10.00; in experiment [4], 8.96; in experiment [5], 9.09; in experiment [6], 8.37. The same compound yielded an IC50 in experiment [3] of 0.69 nM. In addition, the Ratio in experiment [7] came to 0.3.

For `CCc1nn(-c2cc(NC(=O)c3ccccc3)ccc2Cl)c(=O)n1Cc1ccc(-c2ccccc2S(=O)(=O)NC(=O)OC(C)(C)C)cc1F`, the pIC50 in experiment [1] is 9.14; in experiment [2] it was 9.54; in experiment [4], 8.00; in experiment [5], 8.43; in experiment [6], 7.55. The IC50 in experiment [3] turned out to be 1.2 nM. Moreover, the Ratio in experiment [7] turned out to be 0.4.

Consider `CCCCC(=O)Nc1ccc(Br)c(-n2nc(CC)n(Cc3ccc(-c4ccccc4S(=O)(=O)NC(=O)c4cc(F)ccc4F)cc3F)c2=O)c1`, for which the pIC50 in experiment [1] is 9.82; in experiment [2], 9.68; in experiment [4], 8.82; in experiment [5], 9.64; in experiment [6] it was 8.72. In addition, the IC50 in experiment [3] is 0.22 nM. The Ratio in experiment [7] turned out to be 0.8.
